Most compounds without a hit are left out; they make up all but 2.2% or so of the library.
IMP-1 inh-1 – inhibitors of Pseudomonas aeruginosa IMP-1 metallo-beta-lactamase; purified IMP-1, nitrocefin hydrolysis, epi-absorbance fluorescence; inhibition, % at 5.6 µM; hit rate 0.45% among 290,000; AID 1556;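 active = inhibition above the mean plus 3 SD of all compounds in the same screening run, cut at about 4.5% in these data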;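 also: 0% = IMP-1 with DMSO and 100% = DMSO wells lacking enzyme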
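System – purified recombinant IMP-1 beta-lactamase · Input – IMP-1 dispensed at 0.2 nM · Timing – 15 min preincubation plus 25 min reaction at 25 °C · Signal – Epi-absorbance fluorescence, 480 nm excitation, 530 nm emission · Measure – percent IMP-1 inhibition derived from blank-referenced optical density · Controls – Enzyme-plus-DMSO low control, enzyme-free DMSO high control · Replication – singlicate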
PABP FP inh – PABP-poly(A) binding inhibition | PABP-poly(A) RNA binding, fluorescence polarization | P11940 | AID 2014 | calls only at 35 µM | hit rate 1% among 290,000;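 also: calls also rest on retests at 20 µM and on dose response follow-up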
VIM-2 inhibitor – inhibitors of Pseudomonas aeruginosa VIM-2 metallo-beta-lactamase. purified VIM-2, nitrocefin hydrolysis, epi-absorbance fluorescence. AID 1527. hit rate 0.89% among 290,000. inhibition, % at 5.6 µM;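 active = inhibition above the mean of all tested compounds plus 3 SD, cutoff set per screening run, cut at about 7.5% in these data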;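 also: red hydrolysis product quenches plate fluorescence so inhibitors raise well fluorescence; 0% = enzyme with DMSO and 100% = DMSO without enzyme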
eIF4H inh – inhibitors of RNA binding by human eIF4H | Q15056 | eIF4H fluorescence polarization binding assay | inhibition, % at 35 µM | hit rate 0.94% among 290,000 | AID 2012;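 also: calls also rest on retests at 20 µM and on dose response follow-up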
PABP1 MLLE inh – inhibitors of microRNA-mediated deadenylation, human PABP1 MLLE binding. P11940. GST-MLLE / FITC-PAM2 fluorescence polarization. inhibition, % at 20 µM. hit rate 0.36% among 360,000. AID 588489; in the data active = inhibition above about 35%, passing the limit was not always enough;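 also: plate controls were DMSO wells with GST-MLLE for no effect and wells lacking GST-MLLE protein for full effect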
IMP-1 inh-2 – blocks IMP-1 metallo-beta-lactamase in VIM-2 selectivity screen. shares compounds with VIM-2 inhibitor. purified IMP-1, nitrocefin hydrolysis, epi-absorbance fluorescence. inhibition, % at 5.6 µM. 1,300 tested, under 10 active. AID 1856;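 also: 0% = enzyme with vehicle and 100% = vehicle without enzyme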
VIM-2 FRET inh – inhibits VIM-2 in FRET assay to exclude epi-absorbance artifacts; shares compounds with VIM-2 inhibitor; purified VIM-2, CCF2 FRET substrate hydrolysis; inhibition, % at 5.6 µM; hit rate 23% among 1,300;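 active = inhibition above the mean of all tested compounds plus 3 SD, cut at about 19% in these data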;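 also: 0% = VIM-2 plus DMSO and 100% = no enzyme wells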
TEM-1 counter – TEM-1 inhibition, counter-screen for VIM-2 inhibitors; inhibition, % at 5.6 µM; Purified TEM-1, nitrocefin hydrolysis, epi-absorbance fluorescence; AID 1866; hit rate 3% among 1,300; shares compounds with VIM-2 inhibitor;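 active = inhibition above that campaign's mean inhibition plus 3 SD, cut at about 0.46% in these data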;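 also: 0% = TEM-1 with DMSO and 100% = TEM-1 with 100 µM potassium clavulanate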
Target sequence (P62593 whole entry, looked up): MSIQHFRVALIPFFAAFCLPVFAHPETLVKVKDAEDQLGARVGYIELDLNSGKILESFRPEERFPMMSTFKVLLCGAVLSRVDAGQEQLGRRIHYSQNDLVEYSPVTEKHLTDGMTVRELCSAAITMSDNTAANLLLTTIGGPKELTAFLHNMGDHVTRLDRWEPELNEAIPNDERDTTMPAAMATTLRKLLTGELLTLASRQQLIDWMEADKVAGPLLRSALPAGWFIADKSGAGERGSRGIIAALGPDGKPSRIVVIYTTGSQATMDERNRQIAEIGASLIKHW
VIM-2 inh conf – confirmation of P. aeruginosa VIM-2 metallo-beta-lactamase inhibitors | shares compounds with VIM-2 inhibitor | purified VIM-2, nitrocefin hydrolysis, epi-absorbance | inhibition, % at 5.6 µM | hit rate 96% among 1,300 | AID 2187;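 active = inhibition of the VIM-2 beta-lactamase enzyme above about 11% from the earlier first-round screen, limit read from the data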;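 also: 0% = VIM-2 with DMSO and 100% = buffer wells without enzyme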
An asterisk follows results filed as active; i = inactive; . = no result shown. Unless noted, no rule for the calls is given here.

SMILES	IMP-1 inh-1	PABP FP inh	VIM-2 inhibitor	eIF4H inh	PABP1 MLLE inh	IMP-1 inh-2	VIM-2 FRET inh	TEM-1 counter	VIM-2 inh conf
CCOC(Cn1cc(C)c(=O)[nH]c1=O)OCC	-1	i	-1	1	-1	.	.	.	.
ClC(Cl)(Cl)c1nc2ccccc2n2nncc12	-2	i	24*	7	-33	-2	0	-6	38*
O=C(O)c1ccc(N2C(=O)CC(N3C(=O)/C(=C/c4ccc(Cl)cc4)SC3=S)C2=O)cc1 (stereo not drawn)	-2	i	-2	4	32	.	.	.	.
CCN1CCc2c(sc(NC(=O)c3ccc(S(=O)(=O)N4CCOCC4)cc3)c2C(=O)OC)C1	-3	i	64*	-18	-11	-2	-2	-4	77*
CCc1cc2c(CN3CCN(CCO)CC3)cc(=O)oc2cc1O	-3	i	18*	2	5	-3	-19	-7	25*
O=C1C=C(N2CCN(c3ccccn3)CC2)C(=O)c2c(O)ccc(O)c21	.	.	.	.	6	.	.	.	.
CCc1cc(=O)oc2c(C)c(OCC(=O)NC3CC(C)(C)NC(C)(C)C3)ccc12	-4	i	14*	7	18	-2	-1	-9	22*
CC1(C)Cc2c(c(N3CCCCC3)[nH]c(=S)c2C#N)CS1	8.2*	i	-5	12	-8	.	.	.	.
CC(=O)Cn1cnc2c(sc3nc(C)cc(C)c32)c1=O	-3	i	14*	-1	4	-3	-2	-5	17*
Nc1nc(NCCCN2CCOCC2)nc(Nc2cccc(Cl)c2)c1[N+](=O)[O-]	0	i	29*	-13	5	-3	0	-7	49*
N#Cc1ccccc1Oc1ccccc1C=O	-2	i	-3	-4	9	.	.	.	.
COc1ccc(NCc2ccc([N+](=O)[O-])s2)cc1	-1	i	-4	1	8	.	.	.	.
COc1cc(OC)cc(C(=O)NC(C(=O)Nc2ccc(N3CCOCC3)cc2)C(C)C)c1 (stereo not drawn)	.	.	.	.	-12	.	.	.	.
COc1ccccc1C(C)NC(=O)CCOc1cccc(C)c1 (stereo not drawn)	-2	i	-2	4	10	.	.	.	.
CNC(=O)c1c(NC(=O)c2ccc(S(=O)(=O)N3CCCCC3C)cc2)sc2c1CCN(C)C2 (stereo not drawn)	3	i	22*	-15	-42	-3	2	-6	30*
O=c1[nH]ncc(N/N=C\c2ccncc2)c1Cl	1	i	0	-9	0	.	.	.	.
c1nnc2c3c4c(sc3ncn12)CCCC4	-3	i	-3	-13	.	.	.	.	.
CCc1ccc(N2CCN(S(=O)(=O)CC34CCC(CC3=O)C4(C)C)CC2)cc1 (stereo not drawn)	-1	i	-2	-7	-1	.	.	.	.
N#Cc1cc2c(=O)n3ccccc3nc2n(CCCn2ccnc2)c1=N	0	i	45*	-3	-1	-2	-10	-3	78*
N#CC1=C2SCN(c3ccccc3)CN2C(=O)CC1c1ccccc1Cl (stereo not drawn)	-2	i	0	-2	-25	.	.	.	.
Cc1cc(OCC(=O)N2CCC[C@@H]2C(=O)O)c2c(C)c(C)c(=O)oc2c1	-3	i	27*	0	11	-3	51*	-5	33*
Cc1cccc(N(C)S(=O)(=O)c2ccc(-c3cc(C)no3)s2)c1	-3	i	-2	-8	-3	.	.	.	.
O=C(CSc1nnc(NC(=O)c2c(F)cccc2F)s1)NCc1ccccc1	-3	i	33*	-11	10	-3	56*	-4	38*
Cc1c(C)c2ccc(OCC(=O)NC3CCN(Cc4ccccc4)CC3)c(C)c2oc1=O	-2	i	21*	-14	-1	-3	0	-11	31*
CCc1cc(=O)oc2cc(C)cc(OCC(=O)NC3CCN(Cc4ccccc4)CC3)c12	-4	i	13*	-10	3	-3	0	-5	24*
SMILES	IMP-1 inh-1	PABP FP inh	VIM-2 inhibitor	eIF4H inh	PABP1 MLLE inh	IMP-1 inh-2	VIM-2 FRET inh	TEM-1 counter	VIM-2 inh conf
O=C(NCCc1cn2ccsc2n1)C1CCCCC1	-4	i	0	7	1	.	.	.	.
CCc1cc(=O)oc2c3c(cc(OCC(=O)NCCCn4ccnc4)c12)OC(C)(C)CC3	-4	i	46*	-8	14	-3	-10	-2	55*
CCN(CC)CCNC(=O)c1ccc2c(c1NCCO)C(=O)c1ccccc1C2=O	-1	i	14*	21	3	-5	2	-8	20*
Cc1nc(NC(=O)COC(=O)c2ccc(CO)cc2)c(Cl)cc1Cl	.	.	.	.	12	.	.	.	.
CCN(CC)CCCNC(=O)c1cc2nc3c(c(C(F)(F)F)n2n1)CCc1ccccc1-3	-3	i	13*	-2	-5	-3	1	-4	15*
CCCCOC(=O)c1ccc(NC(=O)COC(=O)c2ccc3ncsc3c2)cc1	.	.	.	.	-2	.	.	.	.
Cc1cc(C)cc(NC(=O)c2ccc(NC(=O)c3ccco3)cc2)c1	-2	i	-2	7	-5	.	.	.	.
CCN(CC)CCNC(=O)c1cc2c(-c3cccc(OC)c3)nn(C)c2s1	-2	i	14*	2	15	-2	4	-4	23*
Cc1cccc(C(=O)c2ccccc2C(=O)O)c1O	0	i	22*	-9	4	-3	30*	-6	17*
Cc1ccc(-c2nn(C)c(=O)c3ccccc23)cc1CO	-2	i	2	-3	-13	.	.	.	.
CCN1CCN(c2ccc(N=Cc3ccccc3O)cc2)CC1	-10	i	40*	-2	-2	-8	-5	-6	28*
CCc1n[n+](CC(=O)c2ccccc2)c(N)s1	-1	i	0	26	2	.	.	.	.
CN1CCN(Cc2cc(COCc3ccccc3)c3cccnc3c2O)CC1	-2	i	12*	18	9	-3	33*	-5	33*
Cc1c(Br)cc(C(=O)OC2CCN(C)CC2)c(C)c1C	0	i	13*	-4	-10	-1	2	-5	17*
Cc1ccccc1-c1cc2nc(C)c(Cl)c(=O)n2[nH]1	.	.	.	.	11	.	.	.	.

Screening results (PubChem BioAssay)
